Experimental data published in ChEMBL document CHEMBL2062449, “Eco-friendly synthesis and biological evaluation of substituted pyrano[2,3-c]pyrazoles” (Bioorg Med Chem Lett, 2012).

Legend:
Rattus norvegicus [1] = assay: Antiinflammatory activity in Wistar rat assessed as protection against carrageenan-induced paw edema at 100 mg/kg, po administered 1 hr before carrageenan challenge measured after 1 hr; format: functional
MCF7 [2] = assay: Cytotoxicity against estrogen receptor-positive human MCF7 cells assessed as inhibition of cell proliferation at 25 ug/ml after 24 hrs by MTT assay; format: functional; details: MCF7, 24 h
How it was run: (§1)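 MTT assay on MCF-7 human breast cancer cells, Taxol as reference; percentage inhibition of cell proliferation read at graded concentrations from 0.1 to 50 μg/mL (typically five or six levels per compound); IC50 in μg/mL derived from the inhibition series.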

Bacillus subtilis = assay: Antibacterial activity against Bacillus subtilis at […] after 24 hrs by agar diffusion method; format: functional
How it was run: (§2)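 Single-concentration antibacterial screen at 100 μg/50 μL per test against the standard bacterial strains.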

MCF7 [3] = assay: Cytotoxicity against estrogen receptor-positive human MCF7 cells assessed as inhibition of cell proliferation at 1 ug/ml after 24 hrs by MTT assay; format: functional; details: MCF7, 24 h; how it was run: as §1
Pseudomonas aeruginosa = assay: Antibacterial activity against Pseudomonas aeruginosa at 100 ug/[…] after 24 hrs by agar diffusion method; format: functional; how it was run: as §2
MCF7 [4] = assay: Cytotoxicity against estrogen receptor-positive human MCF7 cells assessed as inhibition of cell proliferation at 50 ug/ml after 24 hrs by MTT assay; format: functional; details: MCF7, 24 h; how it was run: as §1
MCF7 [5] = assay: Cytotoxicity against estrogen receptor-positive human MCF7 cells assessed as inhibition of cell proliferation at 10 ug/ml after 24 hrs by MTT assay; format: functional; details: MCF7, 24 h; how it was run: as §1
Escherichia coli = assay: Antibacterial activity against Escherichia coli at […] after 24 hrs by agar diffusion method; format: functional; how it was run: as §2
Rattus norvegicus [6] = assay: Antiinflammatory activity in Wistar rat assessed as protection against carrageenan-induced paw edema at 100 mg/kg, po administered 1 hr before carrageenan challenge measured after 4 hrs; format: functional
Staphylococcus aureus = assay: Antibacterial activity against Staphylococcus aureus at […] after 24 hrs by agar diffusion method; format: functional; how it was run: as §2
MCF7 [7] = assay: Cytotoxicity against estrogen receptor-positive human MCF7 cells assessed as inhibition of cell proliferation at 5 ug/ml after 24 hrs by MTT assay; format: functional; details: MCF7, 24 h; how it was run: as §1
Rattus norvegicus [8] = assay: Antiinflammatory activity in Wistar rat assessed as protection against carrageenan-induced paw edema at 100 mg/kg, po administered 1 hr before carrageenan challenge measured after 3 hrs; format: functional
Rattus norvegicus [9] = assay: Antiinflammatory activity in Wistar rat assessed as protection against carrageenan-induced paw edema at 100 mg/kg, po administered 1 hr before carrageenan challenge measured after 30 mins; format: functional
Rattus norvegicus [10] = assay: Antiinflammatory activity in Wistar rat assessed as protection against carrageenan-induced paw edema at 100 mg/kg, po administered 1 hr before carrageenan challenge measured after 2 hrs; format: functional
MCF7 [11] = assay: Cytotoxicity against estrogen receptor-positive human MCF7 cells assessed as inhibition of cell proliferation after 24 hrs by MTT assay; format: functional, cell-based; how it was run: as §1
[12] = Homo sapiens, MCF7, 24 h, read-out: IC50

SMILES | Activity (Rattus norvegicus [1]) | inhibition at 25 µg/mL (MCF7 [2]) | inhibition zone (IZ) (Bacillus subtilis) | inhibition at 1 µg/mL (MCF7 [3]) | inhibition zone (IZ) (Pseudomonas aeruginosa) | inhibition at 50 µg/mL (MCF7 [4]) | inhibition at 10 µg/mL (MCF7 [5]) | inhibition zone (IZ) (Escherichia coli) | Activity (Rattus norvegicus [6]) | inhibition zone (IZ) (Staphylococcus aureus) | inhibition at 5 µg/mL (MCF7 [7]) | Activity (Rattus norvegicus [8]) | Activity (Rattus norvegicus [9]) | Activity (Rattus norvegicus [10]) | IC50 (MCF7 [11]; [12]) | IC50 (MCF7 [11]; mcf7)
Cc1[nH]nc2c1C1(C(=O)Nc3ccccc31)C(C#N)=C(N)O2 (centres undefined) | 36.1% | -5.9% | 11 mm | -1.26% | 10 mm | -4.93% | 0.51% | 12 mm | 51.6% | 13 mm | -3.16% | 69.8% | 23.5% | 54.7% |  | 
Cc1nn(-c2ccccc2)c2c1C(c1ccc([N+](=O)[O-])cc1)C(C#N)=C(N)O2 (centres undefined) |  | 85.5% | 7 mm | 2.04% | 8 mm | 96.4% | 30.8% | 15 mm |  | 8 mm | 12.5% |  |  |  | 15.1 µg/mL | 
CC(C)Cc1ccc(C(C)C(=O)O)cc1 (centres undefined) [IBUPROFEN] | 41.6% |  |  |  |  |  |  |  | 64.4% |  |  | 72.3% | 38% | 52.7% |  | 
Cc1[nH]nc2c1C1(C(C#N)=C(N)O2)c2ccccc2-c2ccccc21 |  |  | 10 mm |  | 17 mm |  |  | 10 mm |  | 10 mm |  |  |  |  |  | 
Cc1[nH]nc2c1C(c1ccc(C3C(C#N)=C(N)Oc4n[nH]c(C)c43)cc1)C(C#N)=C(N)O2 (centres undefined) |  | 24.8% |  | 11.4% |  | 26.7% | 24.4% |  |  |  | 23.4% |  |  |  |  | 
Cc1nn(-c2ccccc2)c2c1C(c1ccccc1)C(C#N)=C(N)O2 (centres undefined) | 27.7% | 55.5% | 8 mm | 1.67% | 9 mm | 84.1% | 26.9% | 14 mm | 48.3% | 6 mm | 22.4% | 53.7% | 11.7% | 42.4% | 25.8 µg/mL | 
Cc1nn(-c2ccccc2)c2c1C1(C(C#N)=C(N)O2)c2ccccc2-c2ccccc21 | 30.5% |  | 11 mm |  | 16 mm |  |  | 13 mm | 56.6% | 12 mm |  | 65.5% | 23.5% | 45.2% |  | 
Cc1[nH]nc2c1C(c1ccc(O)cc1)C(C#N)=C(N)O2 (centres undefined) |  |  |  |  | 15 mm |  |  | 15 mm |  | 13 mm |  |  |  |  |  | 
Cc1ccc(C2C(C#N)=C(N)Oc3[nH]nc(C)c32)cc1 (centres undefined) |  |  | 10 mm |  | 15 mm |  |  |  |  | 10 mm |  |  |  |  |  | 
COc1ccc(C2C(C#N)=C(N)Oc3c2c(C)nn3-c2ccccc2)cc1 (centres undefined) | 25% | 11.6% | 4 mm | 0.76% | 6 mm | 30% | 8.99% | 10 mm | 45% | 5 mm | 4.19% | 52.6% | 11.7% | 39.7% |  | 
Cc1[nH]nc2c1C(c1cccnc1)C(C#N)=C(N)O2 (centres undefined) |  | 25.2% |  | 0.41% |  | 75% | 16.3% |  |  |  | 10.1% |  |  |  | 35.4 µg/mL | 
CC(=O)O[C@H]1C(=O)[C@@]2(C)[C@H]([C@H](OC(=O)c3ccccc3)[C@]3(O)C[C@H](OC(=O)[C@H](O)[C@@H](NC(=O)c4ccccc4)c4ccccc4)C(C)=C1C3(C)C)[C@]1(OC(C)=O)CO[C@@H]1C[C@@H]2O [PACLITAXEL] |  |  |  |  |  |  |  |  |  |  |  |  |  |  |  | 15 nM
